# Measured values gathered from unrelated publications.
# Protocols differ between the studies behind these lines.
# CDK3: Cyclin-dependent kinase 3 (CDK3, Homo sapiens, UniProt Q00526)
# CDK3 with cyclin E1: Cyclin-dependent kinase 3, with cyclin E1 (CDK3, Homo sapiens, UniProt Q00526)
# CDK3 with cyclin E2: Cyclin-dependent kinase 3, with cyclin E2 (CDK3, Homo sapiens, UniProt Q00526)
# CDK3 with cyclin E: Cyclin-dependent kinase 3, with cyclin E (CDK3, Homo sapiens, UniProt Q00526)
SMILES,target,observed,action,technique,concentration,endpoint,result
COc1cc(-c2cn(C3CCc4c(F)cccc4N(CC(F)(F)F)C3=O)nn2)ccc1-n1cnc(C)c1 (centres unmarked),CDK3,cell-free assay,,competition with immobilised ligand,1 µM,remaining binding,100%
CC(C)(C)c1nc2c(s1)c1nc(N)ncc1c1ccc(NS(=O)(=O)c3c(F)cccc3F)c(F)c12,CDK3 with cyclin E1,enzyme activity,inhibitor,radiometric,1 µM,remaining activity,98%
CO[C@@H](C)c1c(Nc2ccc([C@@H](N(C)C(=O)C3CCS(=O)(=O)CC3)C(F)(F)F)cc2)cnc2cc(Cl)nn12,CDK3,cell-free assay,,competition with immobilised ligand,1 µM,remaining binding,88%
O=C(Nc1cnn(-c2csc(C(=O)NC3COC3)c2)c1)Nc1ccccc1Cl,CDK3 with cyclin E2,enzyme activity,inhibitor,,5 µM,remaining activity,95.8%
CCCS(=O)(=O)Nc1ccc(F)c(C(=O)c2c[nH]c3ncc(-c4ccc(Cl)cc4)cc23)c1F,CDK3 with cyclin E,enzyme activity,inhibitor,,1 µM,inhibition,< 10%
Cc1ccc(C(=O)Nc2ccc(CN3CCN(C)CC3)c(C(F)(F)F)c2)cc1C#Cc1cnc2cccnn12,CDK3,enzyme activity,inhibitor,,23.5 nM,remaining activity,95%
Cc1nccc(COC(=O)N2C[C@@H]3[C@@H](CNC(=O)c4ccc5[nH]nnc5c4)[C@@H]3C2)n1,CDK3,cell-free assay,,competition with immobilised ligand,1 µM,remaining binding,97%
Cc1ccc(Nc2nccc(N(C)c3ccc4c(C)n(C)nc4c3)n2)cc1S(N)(=O)=O,CDK3 with cyclin E,enzyme activity,inhibitor,,0.3 µM,inhibition,-4%
CS(=O)(=O)Nc1cccc(-c2csc(NC(=O)CSc3nc4nccnc4c(=O)n3CCc3ccccc3)n2)c1,CDK3 with cyclin E1,enzyme activity,inhibitor,,10 µM,inhibition,2%
CNC(=O)c1cc(Oc2ccc(NC(=O)Nc3ccc(Cl)c(C(F)(F)F)c3)cc2)ccn1,CDK3 with cyclin E,enzyme activity,inhibitor,,0.3 µM,inhibition,-6%
Cc1ccc(C(=O)NCc2ccsc2)cc1C#Cc1cn(C(C)C)c2ncnc(N)c12,CDK3 with cyclin E,enzyme activity,inhibitor,,1 µM,activity vs control,98%
Oc1cccc(-c2nc(N3CCOCC3)c3oc4ncccc4c3n2)c1,CDK3 with cyclin E,cell-free assay,,,0.5 µM,remaining signal,93.9%
Cc1sc(C(=O)NC2COC2)cc1-n1cc(NC(=O)Nc2c(F)cccc2Cl)cn1,CDK3 with cyclin E,enzyme activity,inhibitor,,10 µM,remaining activity,91.2%
Cc1nc(C2CCN(C(=O)c3ccc(OC(F)(F)F)cc3N)CC2)c2ncc(N3CCN(C)CC3)cc2n1,CDK3,cell-free assay,,competition with immobilised ligand,1 µM,remaining binding,100%
CN1CC(Oc2cnc(C#N)cc2-c2ccn3nc(NC(=O)C4CC4)cc3c2)C1,CDK3 with cyclin E,enzyme activity,inhibitor,,1 µM,inhibition,4%
NS(=O)(=O)c1cc(NC(=O)C2(c3ccccc3Cl)CC2)ccc1Oc1cccc(Cl)c1,CDK3,cell-free assay,,competition with immobilised ligand,1 µM,remaining binding,90%
O=C(Nc1cnn(-c2csc(C(=O)NC3COC3)c2)c1)Nc1c(F)cccc1Cl,CDK3 with cyclin E2,enzyme activity,inhibitor,,5 µM,remaining activity,109%
CCCCN(CCCC)C(=O)CN1C[C@H](c2cc(OC)c3c(c2)OCO3)[C@@H](C(=O)O)[C@@H]1CC(C)(C)CCC,CDK3,cell-free assay,,competition with immobilised ligand,1 µM,remaining binding,100%
Cc1cc(NC(=O)c2cccc3cc(-c4cccc5[nH]nc(N)c45)ccc23)ccc1F,CDK3 with cyclin E,enzyme activity,inhibitor,,0.1 µM,activity vs control,96%
N#CCCc1ccc2c(c1)-c1[nH]c3ccc([N+](=O)[O-])cc3c1CC(=O)N2,CDK3 with cyclin E,cell-free assay,,,0.5 µM,remaining signal,39.7%
CCN(CC)CCNC(=O)c1c(C)[nH]c(/C=C2\C(=O)Nc3ccc(F)cc32)c1C,CDK3 with cyclin E,enzyme activity,inhibitor,,10 µM,inhibition,41%
CN(C)CC#Cc1ccc(OCCCc2sc(N3CCc4cccc(C(=O)Nc5nc6ccccc6s5)c4C3)nc2C(=O)O)c(F)c1,CDK3,cell-free assay,,competition with immobilised ligand,1 µM,remaining binding,68%
Nc1ncnc2occ(-c3ccc(NC(=O)Nc4cc(C(F)(F)F)ccc4F)cc3)c12,CDK3,cell-free assay,inhibitor,,20 µM,remaining signal,0.05%
